Measurements: ChEMBL document CHEMBL4513216, “Probing the Open Global Health Chemical Diversity Library for Multistage-Active Starting Points for Next-Generation Antimalarials” (ACS Infect Dis, 2020)

Assay: Toxicity liver stage against HepG2, at 10uM
Format: cell-based
Parameters: test concentration 10 uM, cell line HepG2-A16-CD81EGFP
Conditions: human, HepG2-A16-CD81EGFP cells; read-out: INHIBITION
Method in brief: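 Uninfected HepG2-A16-CD81EGFP cells, 3 × 10^3 per well, 1536-well, plated on prespotted compound at 10 μM final, parasite-free screening media added to match infected plates; puromycin 10 μM positive, DMSO 0.5% negative; run in parallel with 48 h PbLuc assay at 37 °C, 5% CO2; viability by CellTiter-Glo luminescence, normalized to controls.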

Compound | cytotoxicity at 10 µM [%]
Cc1ccc(NC(=O)Nc2c[nH]c(=O)[nH]c2=O)c(Cl)c1 | -4.28
CN(Cc1cccc(C(F)(F)F)c1)Cc1nc(-c2cnccn2)no1 | 1.35
O=S(=O)(c1ccc(Cl)cc1)N1CCOC[C@H](Oc2cnccn2)C1 | -2.57
O=S(=O)(c1ccc(F)cc1)N1CCOC[C@H](Oc2cnccn2)C1 | 5.88
Cc1nn(C)cc1CC(C#N)C(=O)Nc1cccc(O)c1 (stereo not given) | 2.8
COc1cccc(C(=O)Nc2n[nH]c(C3CCCO3)n2)c1 (stereo not given) | 6
COc1ncccc1C(=O)NCCn1nc(C)ccc1=O | -7.69
Cc1cc(C)n(CC(=O)NCc2ccccn2)n1 | 3.86
CN1CCN(Cc2cccnc2)C(=O)C12CCN(S(C)(=O)=O)CC2 | 0.611
COCCN1C[C@H]2CCN(C(C)=O)CC[C@H]2S1(=O)=O | 15.4
CCN1C[C@H]2CCN(C(=O)C3CCCO3)CC[C@H]2S1(=O)=O (stereo not given in full) | 18
CC(C)CC(=O)N1CCCC2(CC(C(=O)Nc3ccccc3)=NO2)C1 (stereo not given) | 1.46
O=C(c1cscn1)N1C[C@H](OCc2cccnc2)[C@H]2COC[C@H]21 | -2.07
Cc1ccnc(OC[C@]23COC[C@H]2CN(C(=O)C2=CCCCC2)C3)n1 | 0.325
CCS(=O)(=O)N1C[C@H]2CN(Cc3cccc(F)c3)C(=O)[C@H]2C1 | 0.442
CN(C)c1ncc(-c2cc(C(=O)N3CCCC3)n(CC3CC3)c2)cn1 | -0.376
Cc1ccccc1-n1c(O)cc(C)c(C#N)c1=O | -1.54
c1nc(N2CCCC2)cnc1C1CCNCC1 | -3.87
O=C(NC1CC1)[C@H]1CN(Cc2ccccc2)C[C@@H]1C(=O)c1ccccc1 | 0.401
CC(C)(C)C(=O)N1CCC(c2cnc(-c3cn[nH]c3)cn2)CC1 | 1.16
CCc1nc(-c2cncnc2C2CCNC2)no1 (stereo not given) | 1.45
Cc1oc2c(c1C(=O)N1C[C@H](O)[C@]3(CCCO3)C1)CCCC2 | -0.4

Compound | cytotoxicity at 10 µM [%]
CO[C@H]1CN(S(=O)(=O)c2ccccc2F)C[C@@]12CCCO2 | -3.08
Cc1ccn(CCNC(=O)C2CCN(S(=O)(=O)c3ccc(F)cc3)C2)n1 (stereo not given) | -24.5
CC(=O)N1CCc2nnc(C3CCCCN3CC3CC3)n2CC1 (stereo not given) | -15.4
Cc1ccc(C2CCCN(C(=O)c3cnn(C)c3)C2)nc1 (stereo not given) | -25.8
Cc1cc(C)c2cc(CNCCCN3CCOCC3)c(=O)[nH]c2c1 | -23.8
CCC(=O)c1ccc(OCC(=O)NCC2CCCO2)cc1 (stereo not given) | -52.1
O=C(CCNC(=O)C1=Cc2ccccc2OC1)Nc1cccnc1 | -0.956
O=C1OCCC1N1CCN(c2cnccn2)CC1 (stereo not given) | -0.0916
O=C1CCCCN1CCCNCc1cnc(C2CCC2)s1 | 0.00973
COC(=O)c1ccc(Cn2cccc(C(F)(F)F)c2=O)s1 | -8.03
O=C1CCN(C(=O)NCc2cccc(Oc3ccccc3)c2)CCN1 | 4.11
CCN(C)c1cc(CNC(=O)CNC(=O)CC2CCCCC2)ccn1 | 2.34
CN(C1CCCCC1)S(=O)(=O)NC1CCCN(c2ncccn2)C1 (stereo not given) | 3.7
CC(C)N1CC(C(=O)NC(C)(C)CNC(=O)OC(C)(C)C)CC1=O (stereo not given) | -9.96
COC(=O)c1cccc(S(=O)(=O)N2CSCC2C(=O)N(C)C2CC2)c1 (stereo not given) | 5.15
COC(=O)COc1cc(NCc2c(C)noc2C)c(Cl)cc1C | 3.2
O=C(COc1ccccc1)NCC1CC1 | 7.76
CCN(C(=O)C(C)C)C(c1cccnc1)c1ccc2c(c1)CCO2 (stereo not given) | 2.14
O=C(CCc1ccncc1)NCCOc1ncc(Cl)cc1Cl | -2.56
COC(C)(C)CNC(=O)N(C)Cc1nc(-c2ccccc2)c[nH]1 | 8.07
CNC(=O)c1cccc(CCNC(=O)N2CCc3ccccc3C2)c1 | 6.72
COCCCNC(=O)CN1CCSC(c2ccccc2)C1 (stereo not given) | 13.5

Compound | cytotoxicity at 10 µM [%]
Cc1ccc(CNc2ccc(C(=O)N3CCNC(=O)C3)cn2)cc1 | 4.64
Cc1ccc(S(=O)(=O)N2CCn3nc(C)nc3C2)c(Cl)c1 | 5.09
CC1(CCNC(=O)NCc2ccsc2)OCCO1 | -6.21
CCOCCN(C)C(=O)Nc1cccc2c1CCN(CC)C2 | -49.3
NC(=O)c1ccc(S(=O)(=O)NCCc2ccccn2)cc1 | -16
CN(C)C(=O)C1CN(Cc2ccc(C#N)cc2F)c2ccccc2O1 (stereo not given) | 7.14
O=C(c1ncoc1-c1ccco1)N1CCCN(c2ncccn2)CC1 | 2.7
CN(CC(=O)NCCCOc1ccc(F)cc1)c1ccc(C#N)cn1 | -0.844
Cn1ncnc1NS(=O)(=O)c1ccc(F)cc1Cl | 5.73
CCOC(=O)Cn1ccc2cc(NC(=O)N3CCSCC3)ccc21 | 9.68
CN(CCn1cccn1)c1cc(C(F)(F)F)nc(-c2cccnc2)n1 | -3.63
CCCn1nc(-c2nc(C3CC3)no2)ccc1=O | 1.77
O=C1CC(NS(=O)(=O)c2ccccc2)CN1Cc1ccccc1 (stereo not given) | 6.89
CC(NC(=O)COc1nc(C(C)(C)C)no1)c1ccco1 (stereo not given) | -5.41
Cn1cc(Br)c(=O)c(NS(=O)(=O)c2cc(F)ccc2Cl)c1 | -11
CN(C)Cc1nc(-n2cnc(C(=O)NC3CCCC3)c2)n2ccccc12 | 7.75
O=C1CC[C@@H](CN(Cc2ccncc2)Cc2nc(-c3cccs3)no2)N1 | -10.7
Cc1ccn2c(F)c(C(=O)N3CCC4(CCCN(C)C4=O)C3)nc2c1 (stereo not given) | 2.51
Cc1ccc2ncn(C(C)Cn3cccn3)c(=O)c2c1 (stereo not given) | 4.4
c1ccc(C(CNc2ncccn2)N2CCOCC2)nc1 (stereo not given) | -47.5
Cc1ccccc1CN(CCN(C)C)Cc1ncc[nH]1 | -7.11
O=C(O)C(c1ccc2c(c1)OCCO2)N1CCSCC1 (stereo not given) | 1.38

Compound | cytotoxicity at 10 µM [%]
COCCN(C)C[C@@H]1CN(C(=O)c2cccc(C#N)c2)C[C@@H]1CO | 14.5
CCn1ccnc1CN1CCCC(CO)(CCCc2ccccc2)C1 (stereo not given) | -4.84
Cc1nc(CN)cc(N2CCC(O)(c3ccc(Cl)cc3)CC2)n1 | -8.13
CCOC(=O)CNC(=O)N1CCCC(CNC(=O)c2ccco2)C1 (stereo not given) | -10.9
CCC(=O)Nc1cccc(OCC(=O)N(C)Cc2nc(C)c[nH]2)c1 | -4.54
CCN1CCCC(C)(C(=O)NCCc2nnc(C)[nH]2)C1 (stereo not given) | 1.1
CCC(Cn1ccc2[nH]c(=O)c(C#N)cc2c1=O)OC (stereo not given) | 2.33
COCCC1(C(=O)O)CCCN(Cc2ccccc2OCCO)C1 (stereo not given) | -40.9
CC(C)(C)CN1CCN(CC2CC2)C(CCO)C1 (stereo not given) | -2.42
Cc1ccc(CN2CCN(CC(=O)N(C)C)[C@@H]3CS(=O)(=O)C[C@@H]32)cc1C | 1.18
Cc1ccc(-c2ccc(Cl)nn2)cc1S(=O)(=O)N1CCOCC1 | -4.26
Cc1ccnc(NCCCN2CCc3ccccc32)n1 | 0.979
Cc1cc(C(=O)O)cc(S(=O)(=O)Nc2ccc3c(c2)OCCCO3)c1C | -4.72
Cc1ccc(C(=O)N2CCN(Cc3cccs3)CC2)c(=O)[nH]1 | -8.39
Cc1cc(C)n(CC2CCCN2CCCS(C)(=O)=O)n1 (stereo not given) | -3.48
Cc1cc(CN2CCCC(Cn3cncn3)C2)no1 (stereo not given) | -2.12
O=C(c1nccc2ccccc12)N1CCCCC1Cn1cccn1 (stereo not given) | -4.31
Cc1cc(C)n(CC2CCCN2C(=O)c2ccnc(N(C)C)c2)n1 (stereo not given) | -16.8
CN(C(=O)c1ccc(Cl)cc1)C1CCN(c2ccccn2)CC1 | -21
Cc1ccccc1CCNC(=O)N1CCCC(c2nncn2C)C1 (stereo not given) | -29.8
CCCOc1cccc(NS(=O)(=O)c2cc(C(=O)O)cs2)c1 | 1.09
Cc1cc(CNc2ccc(C(=O)N3CCCC(C)C3)cc2C)no1 (stereo not given) | -3.92

Compound | cytotoxicity at 10 µM [%]
CCOc1ccc(Cl)c(C(=O)N2CCN(CCO)CC2)n1 | -5.15
CC(=O)NCCNC(=O)c1sc(-c2ccc(C)cc2C)nc1C | -7.62
Cc1ccc(NC2CCN(C(=O)Cn3nc(C)cc3C)CC2)nn1 | -1.81
Cc1oc(C)c(C(=O)NCc2ccccc2S(=O)(=O)N(C)C)c1C | 1.97
COCCOc1ccc(NC(=O)C2CC(=O)N(C)C2)cn1 (stereo not given) | -5.31
Cc1ncc2c(n1)C1(CCN(C(=O)C(C)C)CC1)OCC2 | 5.49
O=C1CCC2(CCC(NC3CCOC3)CC2)N1Cc1ccncc1 (stereo not given) | 3.61
COc1cc2c(cc1CN1CCn3c(CO)nnc3C1)CCC2 | -4.05
CC(C)N1CCc2onc(Cn3cccc3)c2C1 | 7.55
Cc1ccc(C(=O)N2CCC3(CC2)COC(COc2cccnc2)C3)o1 (stereo not given) | -3.16
CC(=O)N1CCN(c2cc(CCN)nc(C3CC3)n2)CC1 | -26.2
c1cncc(-c2ncnc3c2CCN(Cc2ccsc2)CC3)c1 | 8.74
Cc1ccc(N2CC[C@@H]3O[C@@H](COCc4cccnc4)CC[C@@H]32)nn1 | 8.37
Cn1ccnc1CN1CCC2(CC1)CC(Oc1cccnc1)C2 | -20.7
O=C(c1ccco1)N1CCOCC2(C1)CN(c1cccnc1)C(=O)CO2 (stereo not given) | 5.88
Cc1ccc(N2CCCC3(CCCC(=O)N3)C2)nn1 (stereo not given) | -1.52
O=c1c2sccc2nc2n1CCN(Cc1cc(F)ccc1F)CC2 | -21.8
CN(C)Cc1cncc2c1CCN(C1CCOCC1)C2 | 11.1
CO[C@@H]1CCN(Cc2ccc(C)o2)[C@H]1Cc1ccccc1 | -3.15
CN(C)[C@@H]1CN(C(=O)Cc2cccc(F)c2)[C@@H]2CCCO[C@H]12 | 1.37
Cn1ccc(C(=O)N2C[C@H]3CCC[C@@]3(COCc3cccnc3)C2)n1 | 6.87
CC(C)CC(=O)N1C[C@@H]2CCN(c3cnccn3)C[C@@H]2C1 | 3.44
